According to publication PMC6684259 (Current biology : CB, 2019):

Key:
Eg5 (kinesin-5) [1] = target: T1, Eg5 (kinesin-5) (Xenopus laevis, UniProt P28025); test: microtubule shrinkage assay with purified Eg5M plus inhibitor; format: biochemical
T1 sequence (P28025 1-368): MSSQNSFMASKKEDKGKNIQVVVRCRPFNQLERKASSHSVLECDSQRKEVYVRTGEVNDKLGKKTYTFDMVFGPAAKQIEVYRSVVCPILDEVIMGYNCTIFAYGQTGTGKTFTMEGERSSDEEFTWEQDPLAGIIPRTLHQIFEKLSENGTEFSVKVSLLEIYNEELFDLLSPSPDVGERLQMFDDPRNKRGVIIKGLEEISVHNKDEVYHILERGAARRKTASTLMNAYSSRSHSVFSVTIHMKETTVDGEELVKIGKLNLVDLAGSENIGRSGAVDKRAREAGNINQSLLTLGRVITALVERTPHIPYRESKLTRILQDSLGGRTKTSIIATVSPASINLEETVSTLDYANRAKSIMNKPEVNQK
Method in brief: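 Shrinkage run in BRB80 with oxygen scavenger and 0.2 mg/mL casein. Microtubules are grown from Cy5/biotin GMPCPP seeds with TMR-labeled bovine brain tubulin, 5 mM Mg-ATP and 2 mM Mg-GTP, ±His-purified motor (E. coli-expressed), for 20 min at 37°C. Catastrophe is triggered by flowing in 22°C tubulin-free buffer holding the same motor concentration. Shrinkage velocities come from tracked ends imaged on stage.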

Eg5 (kinesin-5) [2] = target: T1, Eg5 (kinesin-5); test: microtubule shrinkage assay with purified Eg5M in AMPPNP; format: biochemical

Structure (SMILES)	microtubule shrinkage assay with purified Eg5M plus inhibitor (TIRF) (Eg5 (kinesin-5) [1]) [nm/s]	microtubule shrinkage assay with purified Eg5M in AMPPNP (TIRF) (Eg5 (kinesin-5) [2]) [nm/s]
CC(C)(C)c1ccc2cc(C#N)c(C#N)cc2c1 [BRD9876]	0.2	–
Nc1ncnc2c1ncn2[C@@H]1O[C@H](CO[P@](=O)(O)O[P@](=O)(O)NP(=O)(O)O)[C@@H](O)[C@H]1O [AMPPNP]	–	0.5
